{
  "source": "ChEMBL document CHEMBL4706728",
  "about": "“Discovery of a Highly Selective and Potent TRPC3 Inhibitor with High Metabolic Stability and Low Toxicity” (ACS Med Chem Lett, 2021)",
  "key": {"[1]": {"biological_target": "T1, Short transient receptor potential channel 3 (Homo sapiens) (UniProt Q13507)", "T1 sequence (whole entry)": "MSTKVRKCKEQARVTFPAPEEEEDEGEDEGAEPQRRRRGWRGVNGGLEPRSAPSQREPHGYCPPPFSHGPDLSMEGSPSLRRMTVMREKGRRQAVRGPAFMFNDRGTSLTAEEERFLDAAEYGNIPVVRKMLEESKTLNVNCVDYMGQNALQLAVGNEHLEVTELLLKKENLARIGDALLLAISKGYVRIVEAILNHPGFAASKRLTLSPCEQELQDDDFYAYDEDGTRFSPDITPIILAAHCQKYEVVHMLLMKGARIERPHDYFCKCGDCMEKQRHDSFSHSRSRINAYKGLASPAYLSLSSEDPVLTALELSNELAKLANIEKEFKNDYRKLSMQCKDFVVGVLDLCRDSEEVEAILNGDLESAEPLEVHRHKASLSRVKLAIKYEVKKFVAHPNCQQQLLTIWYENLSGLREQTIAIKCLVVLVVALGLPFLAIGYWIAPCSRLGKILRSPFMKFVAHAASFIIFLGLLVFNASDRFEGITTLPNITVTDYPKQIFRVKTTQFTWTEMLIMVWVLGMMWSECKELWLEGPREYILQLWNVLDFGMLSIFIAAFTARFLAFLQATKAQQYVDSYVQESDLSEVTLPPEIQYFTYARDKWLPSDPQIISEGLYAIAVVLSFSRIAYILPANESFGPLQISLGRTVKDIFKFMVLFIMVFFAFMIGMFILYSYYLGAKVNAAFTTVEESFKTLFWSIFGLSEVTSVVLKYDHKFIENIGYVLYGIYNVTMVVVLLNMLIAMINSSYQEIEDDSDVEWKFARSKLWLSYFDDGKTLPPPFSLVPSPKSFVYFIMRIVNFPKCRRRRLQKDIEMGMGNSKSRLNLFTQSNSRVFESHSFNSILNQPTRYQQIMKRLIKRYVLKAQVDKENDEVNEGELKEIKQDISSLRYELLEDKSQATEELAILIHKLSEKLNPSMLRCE", "experiment": "Inhibition of human TRPC3 expressed in HEK293 cells assessed as inhibition of GSK170-induced current at 10 uM in absence of extracellular calcium by whole cell patch-clamp method relative to control", "type": "cell-based", "summary_of_the_method": "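Human TRPC3 transiently expressed in HEK293 cells; whole-cell patch clamp with Ca2+-free solutions. Channel activated by GSK1702934A, then test compound at 10 μM perfused with the agonist. Inhibition expressed as percentage of the agonist-evoked current; mean ± SD, n cells per compound.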"}, "[2]": {"experiment": "Toxicity in NSG/ICR mouse assessed as survival at 200 mg/kg, ip administered once daily for 5 days", "type": "organism-based", "conditions": "NSG/ICR, in vivo, dose 200 mg/kg/day, time 5 day", "summary_of_the_method": "(§1)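 Mice (n = 5 per group) dosed at 200 mg/kg by intraperitoneal injection once daily for 5 consecutive days. Survival monitored. Body weight expressed as mean percent change ± SD relative to weight at the start of treatment (day 0), with 15% weight loss as the reference line.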"}, "[3]": {"experiment": "Metabolic stability in mouse liver microsomes assessed as half life at […] measured up to 240 mins in presence of NADPH regeneration system by LC-MS analysis", "type": "ADME, Microsome"}, "[4]": {"biological_target": "T1, Short transient receptor potential channel 3 (Homo sapiens)", "experiment": "Inhibition of human TRPC3 expressed in HEK293 cells assessed as inhibition of OAG-induced current at 0.001 to 10 uM by whole cell patch-clamp method", "type": "cell-based", "conditions": "dose 0.001-10 µM", "summary_of_the_method": "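Whole-cell recordings of hTRPC3 expressed in HEK293 cells, channel activated by 1-oleoyl-2-acetyl-sn-glycerol (membrane-permeable diacylglycerol analogue) instead of GSK1702934A. Inhibitor at a range of concentrations co-perfused with agonist to build a dose–response profile.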"}, "[5]": {"biological_target": "ORAI1/STIM1 (Homo sapiens, UniProt Q96D31+Q13586)", "sequence (Q96D31 whole entry)": "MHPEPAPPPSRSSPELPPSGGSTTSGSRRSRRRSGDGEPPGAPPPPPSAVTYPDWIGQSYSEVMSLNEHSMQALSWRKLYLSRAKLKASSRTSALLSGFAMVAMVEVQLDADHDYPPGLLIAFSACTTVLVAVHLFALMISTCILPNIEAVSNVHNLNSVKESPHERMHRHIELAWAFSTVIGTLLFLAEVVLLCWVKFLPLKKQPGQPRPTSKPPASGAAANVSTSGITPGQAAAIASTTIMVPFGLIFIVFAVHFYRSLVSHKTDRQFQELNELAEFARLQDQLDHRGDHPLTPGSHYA", "sequence (Q13586 whole entry)": "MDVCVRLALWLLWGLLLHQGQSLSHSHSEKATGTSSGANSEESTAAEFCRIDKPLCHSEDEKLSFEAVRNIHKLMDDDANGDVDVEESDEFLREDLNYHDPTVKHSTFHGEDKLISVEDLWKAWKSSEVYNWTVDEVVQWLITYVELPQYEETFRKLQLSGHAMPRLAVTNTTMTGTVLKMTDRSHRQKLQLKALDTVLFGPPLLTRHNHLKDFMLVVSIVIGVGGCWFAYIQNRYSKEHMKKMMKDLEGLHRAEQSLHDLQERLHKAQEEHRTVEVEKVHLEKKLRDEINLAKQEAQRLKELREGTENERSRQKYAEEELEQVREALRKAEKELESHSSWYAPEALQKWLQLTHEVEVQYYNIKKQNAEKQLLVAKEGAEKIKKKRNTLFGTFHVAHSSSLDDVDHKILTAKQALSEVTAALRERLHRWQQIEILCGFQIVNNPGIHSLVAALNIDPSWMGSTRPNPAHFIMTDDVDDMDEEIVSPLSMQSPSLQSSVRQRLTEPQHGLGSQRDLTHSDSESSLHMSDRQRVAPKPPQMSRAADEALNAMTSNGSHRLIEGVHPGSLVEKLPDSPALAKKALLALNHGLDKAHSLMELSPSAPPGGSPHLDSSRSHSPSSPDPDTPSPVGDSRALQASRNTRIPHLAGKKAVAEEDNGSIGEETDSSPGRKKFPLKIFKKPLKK", "experiment": "Inhibition of STIM/Orai1 (unknown origin) expressed in HEK293 cells assessed as reduction in thapsigargin-induced Ca2+ influx at 10 uM in presence of Ca2+ by whole cell patch clamp method", "type": "cell-based", "conditions": "hek293, 10 µM"}, "[6]": {"experiment": "Metabolic stability in human liver microsomes assessed as half life at […] measured up to 240 mins in presence of NADPH regeneration system by LC-MS analysis", "type": "ADME, Microsome"}, "[7]": {"experiment": "Metabolic stability in rat liver microsomes assessed as half life at […] measured up to 240 mins in presence of NADPH regeneration system by LC-MS analysis", "type": "ADME, Microsome"}, "[8]": {"biological_target": "T2, Short transient receptor potential channel 3 (Homo sapiens, UniProt Q13507)", "T2 sequence (Q13507 whole entry)": "T1 sequence (whole entry)", "experiment": "Inhibition of human TRPC3 expressed in HEK293 cells assessed as inhibition of GSK170-induced current in absence of extracellular calcium by whole cell patch-clamp method", "type": "cell-based", "summary_of_the_method": "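Whole-cell patch clamp of hTRPC3 in transfected HEK293 cells, Ca2+-free solutions, currents activated by 1 μM GSK1702934A. Inhibitor at a range of concentrations perfused with agonist. Each concentration tested on independent cells and normalized to that cell's maximum current to avoid tachyphylaxis. Dose–response fitted for IC50; mean ± SD.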"}, "[9]": {"experiment": "Toxicity in NSG/ICR mouse assessed as body weight loss at 200 mg/kg, ip administered once daily for 5 days", "type": "organism-based", "conditions": "in vivo, 120 h, dose 200 mg/kg/day, time 5 day", "summary_of_the_method": "as §1"}, "[10]": {"biological_target": "T2, Short transient receptor potential channel 3", "experiment": "Inhibition of human TRPC3 expressed in HEK293 cells assessed as inhibition of GSK170-induced current in presence of 2 mM extracellular calcium by whole cell patch-clamp method", "type": "cell-based", "summary_of_the_method": "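hTRPC3 in HEK293 cells, whole-cell patch clamp with 2 mM extracellular Ca2+. Currents elicited by 1 μM GSK1702934A and challenged with a range of inhibitor concentrations by perfusion. Each concentration tested on separate cells and normalized to the cell's maximum amplitude. Dose–response curve built from the data; mean ± SD.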"}, "[11]": {"biological_target": "T3, Short transient receptor potential channel 3 (Mus musculus, UniProt Q9QZC1)", "T3 sequence (Q9QZC1 whole entry)": "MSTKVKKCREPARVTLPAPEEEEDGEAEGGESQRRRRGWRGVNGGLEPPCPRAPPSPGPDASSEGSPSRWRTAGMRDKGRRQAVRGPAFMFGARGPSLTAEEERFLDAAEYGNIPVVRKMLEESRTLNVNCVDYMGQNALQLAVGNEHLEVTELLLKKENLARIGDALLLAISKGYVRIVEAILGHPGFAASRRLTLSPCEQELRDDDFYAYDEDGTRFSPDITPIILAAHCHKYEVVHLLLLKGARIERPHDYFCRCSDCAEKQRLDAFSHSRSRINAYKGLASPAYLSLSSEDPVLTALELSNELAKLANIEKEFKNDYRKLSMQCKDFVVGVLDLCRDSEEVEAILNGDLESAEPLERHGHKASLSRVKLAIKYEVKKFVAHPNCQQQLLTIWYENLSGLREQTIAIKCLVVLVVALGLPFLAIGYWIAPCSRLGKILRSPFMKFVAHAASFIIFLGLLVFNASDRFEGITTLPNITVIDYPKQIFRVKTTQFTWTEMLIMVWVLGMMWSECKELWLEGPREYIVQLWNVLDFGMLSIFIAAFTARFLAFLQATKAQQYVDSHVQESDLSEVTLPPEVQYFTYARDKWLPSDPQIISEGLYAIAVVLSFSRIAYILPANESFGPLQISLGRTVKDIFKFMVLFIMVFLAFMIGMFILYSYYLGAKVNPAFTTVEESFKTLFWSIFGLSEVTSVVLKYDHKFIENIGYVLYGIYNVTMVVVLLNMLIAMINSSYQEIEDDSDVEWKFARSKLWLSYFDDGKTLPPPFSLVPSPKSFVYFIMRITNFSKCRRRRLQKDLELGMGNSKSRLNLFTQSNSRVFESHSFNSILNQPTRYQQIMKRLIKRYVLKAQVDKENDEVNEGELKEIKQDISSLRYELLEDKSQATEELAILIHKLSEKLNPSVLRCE", "experiment": "Inhibition of mouse TRPC3 expressed in HEK293 cells assessed as inhibition of Ca2+ influx by whole cell patch-clamp method", "type": "cell-based"}, "[12]": {"tested_on": "Hippocampal neurone", "experiment": "Neuroprotective activity in Sprague-Dawley rat primary hippocampal neurons assessed as reduction in Abeta-induced dendrites damage at 0.25 to 1 uM incubated for 16 hrs by MAP2 staining based assay", "type": "functional, tissue-based", "conditions": "dose 0.25-1 µM", "summary_of_the_method": "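Primary hippocampal neurons from E17 rat embryos, used at 14 DIV. Treated for 16 h with naturally secreted Aβ-containing 7PA2 conditioned medium (CHO medium as control), alone or with test compound at several concentrations. Neurons then immunostained for MAP2 with DAPI, and dendritic length quantified.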"}, "[13]": {"experiment": "Toxicity in NSG/ICR mouse assessed as mortality at 200 mg/kg, ip administered once daily for 5 days measured within 48 hrs", "type": "organism-based", "conditions": "in vivo, dose 200 mg/kg/day", "summary_of_the_method": "as §1"}},
  "note": "Active and inactive are the calls of the source. The calls are words filed in the database; no cut-off is given here.",
  "data": [
    {"smiles": "CCOC(=O)c1cnn(-c2ccc(-n3cc(Cl)ccc3=O)cc2)c1C(F)(F)F", "values": [
      {"measurement": "inhibition", "setting": "[1]", "result": "inactive"}
    ]},
    {"smiles": "CCOC(=O)c1cnn(-c2ccc(-n3cc(Cl)cc(Cl)c3=O)cc2)c1C(F)(F)F", "values": [
      {"measurement": "inhibition", "setting": "[1]", "result": "inactive"}
    ]},
    {"smiles": "CCOC(=O)c1cnn(-c2ccc(-n3ccc(Cl)cc3=O)cc2)c1C(F)(F)F", "values": [
      {"measurement": "inhibition", "setting": "[1]", "result": 71, "unit": "%"}
    ]},
    {"smiles": "CCOC(=O)c1cnn(-c2ccc(NC(=O)C(Cl)=C(Cl)Cl)cc2)c1C(F)(F)F", "values": [
      {"measurement": "survival at 120 h", "setting": "[2]", "result": 80, "unit": "%"},
      {"measurement": "half-life", "setting": "[3]", "result": "< 15", "unit": "min"},
      {"measurement": "inhibition", "setting": "[4]", "result": "Active"},
      {"measurement": "inhibition (INH)", "setting": "[5]", "result": "Active"},
      {"measurement": "half-life", "setting": "[6]", "result": "< 15", "unit": "min"},
      {"measurement": "half-life", "setting": "[7]", "result": "< 15", "unit": "min"},
      {"measurement": "IC50", "setting": "[8]", "result": 530, "unit": "nM"},
      {"measurement": "Activity", "setting": "[9]", "result": 15, "unit": "%"},
      {"measurement": "inhibition", "setting": "[1]", "result": 91, "unit": "%"},
      {"measurement": "IC50", "setting": "[10]", "result": 470, "unit": "nM"},
      {"measurement": "IC50", "setting": "[11]", "result": 700, "unit": "nM"},
      {"measurement": "Activity", "setting": "[12]", "result": "Active"}
    ]},
    {"smiles": "CCNC(=O)c1cnn(-c2ccc(-n3ccc(Cl)c(F)c3=O)cc2)c1C(F)(F)F", "values": [
      {"measurement": "inhibition", "setting": "[1]", "result": "inactive"}
    ]},
    {"smiles": "CCNC(=O)c1cnn(-c2ccc(NC(=O)C(Cl)=C(Cl)Cl)cc2)c1C(F)(F)F", "values": [
      {"measurement": "mortality at 48 h", "setting": "[13]", "result": 100, "unit": "%"}
    ]},
    {"smiles": "CCNS(=O)(=O)c1cnn(-c2ccc(-n3ccc(Cl)c(Cl)c3=O)cc2)c1C(F)(F)F", "values": [
      {"measurement": "inhibition", "setting": "[1]", "result": "inactive"}
    ]},
    {"smiles": "CCNC(=O)c1cnn(-c2ccc(-n3ccc(Cl)cc3=O)cc2)c1C(F)(F)F", "values": [
      {"measurement": "inhibition", "setting": "[1]", "result": 84, "unit": "%"}
    ]},
    {"smiles": "CCOC(=O)c1cnn(-c2ccc(-n3ccccc3=O)cc2)c1C(F)(F)F", "values": [
      {"measurement": "inhibition", "setting": "[1]", "result": "inactive"}
    ]}
  ]
}
